The values that follow come from ChEMBL document CHEMBL1938393, “Multiparameter exploration of piperazine derivatives as δ-opioid receptor agonists for CNS indications” (Bioorg Med Chem Lett, 2012).

The nature of data set [1]: Intrinsic clearance in human liver microsomes. The data set is classed as ADME, Microsome. To be noted: read-out: CLH. On the technique in general: Liver microsomes are a subcellular fraction often used to study metabolism.
The next data set has as its system MDR1 (P-gp), human. In words: Apparent permeability across apical to basolateral side in MDCK cells transfected with human MDR1 gene. The data set is classed as ADME, cell-based, Canis lupus familiaris. To be noted: dog. In short, it runs like this:
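Transport assay on MDCK cell monolayers transfected with the human MDR1 gene; flux measured in the apical-to-basolateral direction.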

Data set [2] concerns the target Delta-type opioid receptor (Homo sapiens, UniProt P41143). In words: Displacement of [I125]deltorphin from delta-opioid receptor overexpressed in human HEK293 cells. It counts as cell-based.
The test system of a further data set is HEK293. Nature of the data set: Selectivity ratio of IC50 for mu-opioid receptor overexpressed in human HEK293 cells to IC50 for delta-opioid receptor overexpressed in human HEK293 cells. It counts as cell-based.
The target of data set [3] is Voltage-gated inwardly rectifying potassium channel KCNH2 (Homo sapiens, UniProt Q12809). Nature of the data set: Inhibition of human Erg.
Chain of Voltage-gated inwardly rectifying potassium channel KCNH2 (Q12809 whole entry): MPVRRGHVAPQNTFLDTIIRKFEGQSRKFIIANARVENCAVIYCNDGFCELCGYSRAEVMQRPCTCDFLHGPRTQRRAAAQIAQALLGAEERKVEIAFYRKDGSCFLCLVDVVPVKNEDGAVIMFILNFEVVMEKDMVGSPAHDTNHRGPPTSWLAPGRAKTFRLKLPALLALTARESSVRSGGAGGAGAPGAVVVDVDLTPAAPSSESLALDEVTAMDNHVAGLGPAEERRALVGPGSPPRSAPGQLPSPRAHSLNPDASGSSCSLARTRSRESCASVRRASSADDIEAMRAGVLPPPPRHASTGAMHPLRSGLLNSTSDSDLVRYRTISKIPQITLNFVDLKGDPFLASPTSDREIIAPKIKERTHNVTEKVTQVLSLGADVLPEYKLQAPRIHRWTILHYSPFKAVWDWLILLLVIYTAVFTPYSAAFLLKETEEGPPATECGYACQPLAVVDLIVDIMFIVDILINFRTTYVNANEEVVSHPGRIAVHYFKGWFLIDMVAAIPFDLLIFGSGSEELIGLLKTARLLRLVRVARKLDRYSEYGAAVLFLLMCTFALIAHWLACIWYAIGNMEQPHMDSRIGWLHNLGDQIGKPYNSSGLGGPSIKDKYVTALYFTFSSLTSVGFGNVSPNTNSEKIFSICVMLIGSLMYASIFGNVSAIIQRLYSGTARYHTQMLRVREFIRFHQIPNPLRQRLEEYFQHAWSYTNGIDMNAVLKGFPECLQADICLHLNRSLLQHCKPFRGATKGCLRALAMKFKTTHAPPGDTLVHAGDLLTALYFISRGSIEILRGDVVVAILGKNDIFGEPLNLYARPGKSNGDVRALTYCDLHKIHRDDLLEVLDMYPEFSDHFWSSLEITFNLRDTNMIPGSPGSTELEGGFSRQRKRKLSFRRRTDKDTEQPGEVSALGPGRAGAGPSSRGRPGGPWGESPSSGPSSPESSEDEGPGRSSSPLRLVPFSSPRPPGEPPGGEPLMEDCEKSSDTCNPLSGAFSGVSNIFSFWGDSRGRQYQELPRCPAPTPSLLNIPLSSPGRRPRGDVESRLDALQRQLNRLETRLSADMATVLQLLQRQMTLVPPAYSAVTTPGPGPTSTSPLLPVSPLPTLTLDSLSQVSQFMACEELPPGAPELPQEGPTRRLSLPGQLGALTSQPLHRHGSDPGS

Chain of Delta-type opioid receptor (P41143 whole entry): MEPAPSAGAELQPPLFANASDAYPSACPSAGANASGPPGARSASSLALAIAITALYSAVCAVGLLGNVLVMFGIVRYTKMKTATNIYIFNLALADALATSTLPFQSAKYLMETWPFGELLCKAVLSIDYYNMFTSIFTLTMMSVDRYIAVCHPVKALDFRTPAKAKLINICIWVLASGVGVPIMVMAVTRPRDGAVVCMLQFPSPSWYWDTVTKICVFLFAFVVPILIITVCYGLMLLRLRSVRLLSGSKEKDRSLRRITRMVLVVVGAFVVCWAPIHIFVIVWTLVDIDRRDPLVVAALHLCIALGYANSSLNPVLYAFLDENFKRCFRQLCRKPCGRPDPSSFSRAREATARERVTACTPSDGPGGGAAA

Take `CCN(C)C(=O)c1ccc([C@H](c2cccnc2)N2CCN(Cc3cscn3)CC2)cc1`: the microsomal CLint in data set [1] was found to be 40 µL/min/mg. Also, in the data set on MDR1 (P-gp), human, the Papp A→B was less than 0.1 ×10⁻⁶ cm/s. For the same compound, in data set [2], the IC50 was determined as 4.7 nM.
As for `CCN(C)C(=O)c1ccc([C@H](c2ccccn2)N2CCN(Cc3ccccn3)CC2)cc1`, the microsomal CLint in data set [1] was determined as 20 µL/min/mg. The Papp A→B in the data set with MDR1 (P-gp), human turned out to be 0.25 ×10⁻⁶ cm/s. In addition, the IC50 was 5.2 nM in data set [2] and greater than 33000 nM in data set [3]. In addition, in the data set on HEK293, the Ratio IC50 was greater than 1900.
As for `CCN(CC)C(=O)c1ccc([C@H](c2cccc(NC(=O)OC)c2)N2CCN(Cc3cccnc3)CC2)cc1`, in data set [1], the microsomal CLint came out at 110 µL/min/mg. In addition, the Papp A→B in the data set on MDR1 (P-gp), human is 0.3 ×10⁻⁶ cm/s.
On the same counts, the results for `CCOC(=O)Nc1ccccc1[C@@H](c1ccc(C(=O)N(CC)CC)cc1)N1CCN(Cc2cscn2)CC1` are 430 µL/min/mg and less than 0.1 ×10⁻⁶ cm/s.
For `CCOC(=O)Nc1ccc([C@@H](c2ccc(C(=O)N(CC)CC)cc2)N2CCN(Cc3cscn3)CC2)cc1`, in data set [1], the microsomal CLint turned out to be 21 µL/min/mg. Also, the Papp A→B in the data set with MDR1 (P-gp), human was 0.13 ×10⁻⁶ cm/s. For the same compound, the figures for the IC50 in data set [2] and in data set [3] were 1.3 nM and 7300 nM, respectively. Further, in the data set on HEK293, the Ratio IC50 was determined as 2700.
In the case of `CCN(CC)C(=O)c1ccc([C@H](c2cccc(NC(=O)OC)c2)N2CCN(Cc3cncs3)CC2)cc1`, the microsomal CLint in data set [1] turned out to be 100 µL/min/mg. Moreover, the Papp A→B in the data set on MDR1 (P-gp), human was 0.22 ×10⁻⁶ cm/s. The IC50 in data set [2] stood at 0.35 nM.
In the case of `CCOC(=O)Nc1cccc([C@@H](c2ccc(C(=O)N(C)CC)cc2)N2CCN(Cc3c[nH]c(C)n3)CC2)c1`, in data set [1], the microsomal CLint is less than 4 µL/min/mg. For the same compound, the Papp A→B with MDR1 (P-gp), human was less than 0.1 ×10⁻⁶ cm/s. For the same compound, the IC50 in data set [2] was 0.7 nM; in data set [3] it was greater than 33000 nM. In addition, the Ratio IC50 in the data set with HEK293 is greater than 12000.
As for `CCOC(=O)Nc1ccccc1[C@@H](c1ccc(C(=O)N(CC)CC)cc1)N1CCN(Cc2ccccn2)CC1`, the microsomal CLint in data set [1] was determined as 650 µL/min/mg. Further, the Papp A→B in the data set with MDR1 (P-gp), human was 0.43 ×10⁻⁶ cm/s. In addition, the IC50 turned out to be 1.4 nM in data set [2] and 9900 nM in data set [3]. For the same compound, the Ratio IC50 in the data set on HEK293 was greater than 6000.
The corresponding values for `CCOC(=O)Nc1cccc([C@@H](c2ccc(C(=O)N(C)CC)cc2)N2CCN(Cc3nc[nH]c3C)CC2)c1` are 17 µL/min/mg, less than 0.1 ×10⁻⁶ cm/s, 0.26 nM, greater than 33000 nM and 14000.
The corresponding values for `CCN(CC)C(=O)c1ccc([C@H](c2cccc(NC(=O)C3CC3)c2)N2CCN(CCOC)CC2)cc1` are 26 µL/min/mg, less than 0.1 ×10⁻⁶ cm/s, 1.1 nM, greater than 30000 nM and greater than 9400.
`CCN(CC)C(=O)c1ccc([C@H](c2cccc(NC(=O)C3CC3)c2)N2CCN(Cc3ccccn3)CC2)cc1`: the microsomal CLint in data set [1] came to 260 µL/min/mg. Moreover, the IC50 in data set [2] is 0.068 nM; in data set [3] it was 20000 nM. In the data set on HEK293, the Ratio IC50 is greater than 120000.
As to `O=C(Nc1cccc([C@@H](c2ccc(C(=O)N3CCC3)cc2)N2CCN(Cc3ccc(F)cc3)CC2)c1)C1CC1`, the microsomal CLint in data set [1] was 49 µL/min/mg. In the data set on MDR1 (P-gp), human, the Papp A→B was less than 0.1 ×10⁻⁶ cm/s. Moreover, the IC50 turned out to be 0.9 nM in data set [2] and 3600 nM in data set [3]. Also, the Ratio IC50 with HEK293 is 480.
Consider `CCN(C)C(=O)c1ccc([C@H](c2cccc(NC(=O)C3CC3)c2)N2CCN(Cc3nc(C)cs3)CC2)cc1`, for which the microsomal CLint in data set [1] was 160 µL/min/mg. Moreover, the values for the IC50 in data set [2] and in data set [3] were greater than 100 nM and 18000 nM, respectively. Moreover, in the data set with HEK293, the Ratio IC50 was less than 100.
Regarding `CN(CCO)C(=O)c1ccc([C@H](c2cccc(NC(=O)C3CC3)c2)N2CCN(Cc3ccc(F)cc3)CC2)cc1`, in data set [1], the microsomal CLint was 36 µL/min/mg. In the data set on MDR1 (P-gp), human, the Papp A→B is less than 0.1 ×10⁻⁶ cm/s. In addition, the results for the IC50 in data set [2] and in data set [3] were 0.27 nM and 15000 nM, respectively. The Ratio IC50 in the data set with HEK293 is 11000.
The corresponding values for `CCN(CC)C(=O)c1ccc([C@H](c2cccc(NC(=O)C3CC3)c2)N2CCN(Cc3ccc(F)cc3)CC2)cc1` are 150 µL/min/mg, less than 0.1 ×10⁻⁶ cm/s, 0.29 nM, 11000 nM and 5200.
On the same counts, the results for `CCOC(=O)Nc1cccc([C@@H](c2ccc(C(=O)N(CC)CC)cc2)N2CCN(Cc3cscn3)CC2)c1` are 210 µL/min/mg, less than 0.1 ×10⁻⁶ cm/s, 0.071 nM, 5400 nM and 6200.
For the compound `CCN(C)C(=O)c1ccc([C@H](c2cccnc2)N2CCN(Cc3ccccn3)CC2)cc1`, the microsomal CLint in data set [1] stood at 33 µL/min/mg. Besides, the Papp A→B in the data set on MDR1 (P-gp), human worked out at 0.12 ×10⁻⁶ cm/s. The IC50 is 2 nM in data set [2] and 13000 nM in data set [3]. Moreover, in the data set with HEK293, the Ratio IC50 was greater than 5100.
Turning to `CCN(C)C(=O)c1ccc([C@H](c2cccc(NC(=O)OC)c2)N2CCN(Cc3cscn3)CC2)cc1`, in data set [1], the microsomal CLint stood at 38 µL/min/mg. In the data set with MDR1 (P-gp), human, the Papp A→B stood at 0.12 ×10⁻⁶ cm/s. Besides, the IC50 in data set [2] was 0.094 nM; in data set [3], 17000 nM. Besides, the Ratio IC50 in the data set on HEK293 amounted to 15000.
Turning to `CCOC(=O)Nc1cccc([C@@H](c2ccc(C(=O)N3CCC3)cc2)N2CCN(Cc3cccnc3)CC2)c1`, in data set [1], the microsomal CLint amounted to 53 µL/min/mg. Further, in the data set on MDR1 (P-gp), human, the Papp A→B is 0.18 ×10⁻⁶ cm/s. For the same compound, the figures for the IC50 in data set [2] and in data set [3] were 4.1 nM and 11000 nM, respectively. In addition, the Ratio IC50 with HEK293 was greater than 2200.
Turning to `CCN(C)C(=O)c1ccc([C@H](c2cccc(NC(=O)C3CCC3)c2)N2CCN(Cc3cccnc3)CC2)cc1`, the microsomal CLint in data set [1] came to 85 µL/min/mg. The Papp A→B in the data set with MDR1 (P-gp), human was less than 0.1 ×10⁻⁶ cm/s. Moreover, the results for the IC50 in data set [2] and in data set [3] were 6.6 nM and 28000 nM, respectively. In addition, in the data set on HEK293, the Ratio IC50 is greater than 1500.
Consider `CCN(C)C(=O)c1ccc([C@H](c2cccc(NC(=O)C3CC3)c2)N2CCN(CCCOC)CC2)cc1`, for which the microsomal CLint in data set [1] was less than 4 µL/min/mg. Also, the values for the IC50 in data set [2] and in data set [3] were 23 nM and 13000 nM, respectively. Moreover, the Ratio IC50 in the data set with HEK293 worked out at 33.

Broadly, the Papp A→B is how fast a substance crosses the layer from the apical side. By IC50 is commonly meant the point on the concentration scale where inhibition reaches its midpoint. Low values mean greater potency in that assay, high ones weaker potency in that assay.
